In general, IC50 refers to the concentration that gives 50% inhibition. Usually inhibition stands for the percentage by which the read-out fell short of the control.

Read-outs that look alike come from different tables or passages of the source.

Assay [1] deals with GFP-Sc-Dyn V2391S/M2732S (AAA3_V-S/AAA4_M-S) (Saccharomyces cerevisiae, UniProt P36022, M2732S/V2391S). The assay is described as follows: Microscale thermophoresis. As to conditions: read-out: EC50, AMPPNP binding to AAA3_V-S/AAA4_M-S (MST); mean ± 95% CI, n=3. Type of assay: binding.
GFP-Sc-Dyn V2391S/M2732S (AAA3_V-S/AAA4_M-S), sequence (P36022 1219-4092 V2391S/M2732S): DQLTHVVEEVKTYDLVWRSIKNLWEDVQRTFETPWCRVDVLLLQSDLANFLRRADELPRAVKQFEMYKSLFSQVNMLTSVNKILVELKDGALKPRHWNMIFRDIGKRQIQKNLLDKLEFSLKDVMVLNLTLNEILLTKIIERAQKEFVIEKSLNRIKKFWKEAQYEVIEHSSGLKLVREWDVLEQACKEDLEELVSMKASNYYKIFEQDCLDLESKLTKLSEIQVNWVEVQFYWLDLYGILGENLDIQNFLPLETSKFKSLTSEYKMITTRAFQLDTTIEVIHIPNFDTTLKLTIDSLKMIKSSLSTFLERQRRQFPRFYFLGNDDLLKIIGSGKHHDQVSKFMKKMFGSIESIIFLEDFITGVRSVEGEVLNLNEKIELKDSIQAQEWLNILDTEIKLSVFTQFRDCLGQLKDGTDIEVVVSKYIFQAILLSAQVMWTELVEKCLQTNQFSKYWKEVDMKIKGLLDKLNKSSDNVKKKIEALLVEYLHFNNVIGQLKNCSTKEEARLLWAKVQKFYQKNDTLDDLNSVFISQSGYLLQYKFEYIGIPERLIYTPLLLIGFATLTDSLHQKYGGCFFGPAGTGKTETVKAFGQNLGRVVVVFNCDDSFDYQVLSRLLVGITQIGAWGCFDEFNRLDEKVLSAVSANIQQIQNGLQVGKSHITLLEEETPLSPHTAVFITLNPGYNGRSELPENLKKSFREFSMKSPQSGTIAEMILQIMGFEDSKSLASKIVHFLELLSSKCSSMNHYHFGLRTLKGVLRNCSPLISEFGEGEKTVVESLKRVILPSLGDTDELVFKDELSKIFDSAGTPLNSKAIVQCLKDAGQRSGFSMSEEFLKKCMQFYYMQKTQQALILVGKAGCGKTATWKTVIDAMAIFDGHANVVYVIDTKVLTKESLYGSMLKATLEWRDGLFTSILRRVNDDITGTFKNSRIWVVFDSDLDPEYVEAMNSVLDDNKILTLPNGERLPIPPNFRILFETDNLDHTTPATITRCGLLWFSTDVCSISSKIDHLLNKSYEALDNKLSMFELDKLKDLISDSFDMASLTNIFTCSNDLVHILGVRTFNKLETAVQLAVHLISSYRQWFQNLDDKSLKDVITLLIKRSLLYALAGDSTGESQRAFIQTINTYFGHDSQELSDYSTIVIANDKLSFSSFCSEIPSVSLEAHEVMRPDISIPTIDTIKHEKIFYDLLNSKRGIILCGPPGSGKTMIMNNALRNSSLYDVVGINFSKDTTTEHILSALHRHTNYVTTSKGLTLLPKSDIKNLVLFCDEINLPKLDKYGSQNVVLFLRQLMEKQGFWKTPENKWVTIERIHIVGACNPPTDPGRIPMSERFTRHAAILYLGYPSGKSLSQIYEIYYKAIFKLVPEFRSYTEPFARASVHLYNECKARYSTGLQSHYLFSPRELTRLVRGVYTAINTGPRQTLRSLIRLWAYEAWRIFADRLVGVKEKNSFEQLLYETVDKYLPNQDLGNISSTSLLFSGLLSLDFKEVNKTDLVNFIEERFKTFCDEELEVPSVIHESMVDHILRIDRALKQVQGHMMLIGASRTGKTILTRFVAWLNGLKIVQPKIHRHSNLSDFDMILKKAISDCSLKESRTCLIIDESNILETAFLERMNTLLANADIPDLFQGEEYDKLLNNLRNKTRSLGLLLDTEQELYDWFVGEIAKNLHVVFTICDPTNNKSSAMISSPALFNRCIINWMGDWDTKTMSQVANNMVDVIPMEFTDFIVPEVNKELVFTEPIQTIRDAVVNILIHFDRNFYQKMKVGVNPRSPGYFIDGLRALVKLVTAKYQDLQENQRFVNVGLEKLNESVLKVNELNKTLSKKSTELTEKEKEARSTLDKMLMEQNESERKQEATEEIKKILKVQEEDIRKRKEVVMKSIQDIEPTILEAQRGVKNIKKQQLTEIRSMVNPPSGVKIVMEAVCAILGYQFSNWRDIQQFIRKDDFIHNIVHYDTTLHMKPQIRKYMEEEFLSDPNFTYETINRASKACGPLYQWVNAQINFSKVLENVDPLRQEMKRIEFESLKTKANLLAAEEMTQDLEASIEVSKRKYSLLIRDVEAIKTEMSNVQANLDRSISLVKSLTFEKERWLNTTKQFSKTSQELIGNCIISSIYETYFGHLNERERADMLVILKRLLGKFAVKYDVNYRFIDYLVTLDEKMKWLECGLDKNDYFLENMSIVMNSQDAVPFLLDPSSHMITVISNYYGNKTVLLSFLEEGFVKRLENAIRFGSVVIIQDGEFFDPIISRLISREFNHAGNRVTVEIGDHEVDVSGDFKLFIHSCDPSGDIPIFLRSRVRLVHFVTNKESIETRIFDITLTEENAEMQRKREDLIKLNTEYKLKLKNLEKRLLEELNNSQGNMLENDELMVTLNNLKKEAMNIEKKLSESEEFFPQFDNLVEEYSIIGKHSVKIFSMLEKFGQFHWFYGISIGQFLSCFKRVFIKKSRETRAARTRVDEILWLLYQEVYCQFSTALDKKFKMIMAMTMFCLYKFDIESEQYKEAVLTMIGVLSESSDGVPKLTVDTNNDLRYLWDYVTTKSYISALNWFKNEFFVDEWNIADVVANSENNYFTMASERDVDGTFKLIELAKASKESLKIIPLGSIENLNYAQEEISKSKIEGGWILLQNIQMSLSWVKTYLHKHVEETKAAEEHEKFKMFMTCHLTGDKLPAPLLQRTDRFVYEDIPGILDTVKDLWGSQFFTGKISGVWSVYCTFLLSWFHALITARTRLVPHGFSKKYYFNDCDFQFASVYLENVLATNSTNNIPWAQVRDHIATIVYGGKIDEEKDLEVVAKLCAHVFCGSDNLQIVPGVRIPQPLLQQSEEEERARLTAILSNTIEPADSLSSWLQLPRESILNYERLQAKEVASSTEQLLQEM
The target of assay [2] is T1, GFP-Sc-Dyn (Saccharomyces cerevisiae, UniProt P36022). The assay is described as follows: Microscale thermophoresis. Type of assay: binding, S. cerevisiae.
T1 sequence (P36022 1219-4092): as the sequence (P36022 1219-4092 V2391S/M2732S) above, with S1173V, S1514M counted along it
Assay [3] addresses T2, Hs-dynein 1 (Homo sapiens, UniProt Q14204). The assay is described as follows: Radioactive ATPase assay, basal ATPase activity of Hs-dynein 1. Type of assay: biochemical. As to conditions: for Inhibition of Hs-dynein 1 basal ATPase activity (in words): compounds tested at 20 μM, 1 mM MgATP, no microtubules, n=2. The gist of the method:
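Hs-dynein 1 motor construct (N-terminal His6, aa 1320–4646) at 30 nM, without microtubules. Radioactive ATPase reaction ran for 45 min with test compound. Percent inhibition was obtained by normalising the ATPase rate with compound to DMSO control.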

Assay [4] has as its target T2, Hs-dynein 1. As to conditions: ref Steinman et al., 2017; cited from earlier work.
The target of assay [5] is T2, Hs-dynein 1. As to conditions: read-out: IC50, inhibition of Hs-dynein 1; ref Steinman et al., 2017; cited from earlier work.
The target of the next assay is Sc-DynGST (Saccharomyces cerevisiae, UniProt P36022). The assay is described as follows: Single-molecule motility assay. As to conditions: single-molecule. Type of assay: biochemical, S. cerevisiae.
Sc-DynGST, sequence (P36022 1219-4092 limits assumed): as the sequence (P36022 1219-4092 V2391S/M2732S) above, with S1173V, S1514M counted along it
The target in assay [6] is T1, GFP-Sc-Dyn. The assay is described as follows: Microtubule gliding assay. Type of assay: biochemical, S. cerevisiae. The conditions noted are these: 25 μM compound.
The target of assay [7] is T3, Sc-Dyn-lyso (Saccharomyces cerevisiae, UniProt P36022).
T3 sequence (P36022 1758-2992 limits assumed): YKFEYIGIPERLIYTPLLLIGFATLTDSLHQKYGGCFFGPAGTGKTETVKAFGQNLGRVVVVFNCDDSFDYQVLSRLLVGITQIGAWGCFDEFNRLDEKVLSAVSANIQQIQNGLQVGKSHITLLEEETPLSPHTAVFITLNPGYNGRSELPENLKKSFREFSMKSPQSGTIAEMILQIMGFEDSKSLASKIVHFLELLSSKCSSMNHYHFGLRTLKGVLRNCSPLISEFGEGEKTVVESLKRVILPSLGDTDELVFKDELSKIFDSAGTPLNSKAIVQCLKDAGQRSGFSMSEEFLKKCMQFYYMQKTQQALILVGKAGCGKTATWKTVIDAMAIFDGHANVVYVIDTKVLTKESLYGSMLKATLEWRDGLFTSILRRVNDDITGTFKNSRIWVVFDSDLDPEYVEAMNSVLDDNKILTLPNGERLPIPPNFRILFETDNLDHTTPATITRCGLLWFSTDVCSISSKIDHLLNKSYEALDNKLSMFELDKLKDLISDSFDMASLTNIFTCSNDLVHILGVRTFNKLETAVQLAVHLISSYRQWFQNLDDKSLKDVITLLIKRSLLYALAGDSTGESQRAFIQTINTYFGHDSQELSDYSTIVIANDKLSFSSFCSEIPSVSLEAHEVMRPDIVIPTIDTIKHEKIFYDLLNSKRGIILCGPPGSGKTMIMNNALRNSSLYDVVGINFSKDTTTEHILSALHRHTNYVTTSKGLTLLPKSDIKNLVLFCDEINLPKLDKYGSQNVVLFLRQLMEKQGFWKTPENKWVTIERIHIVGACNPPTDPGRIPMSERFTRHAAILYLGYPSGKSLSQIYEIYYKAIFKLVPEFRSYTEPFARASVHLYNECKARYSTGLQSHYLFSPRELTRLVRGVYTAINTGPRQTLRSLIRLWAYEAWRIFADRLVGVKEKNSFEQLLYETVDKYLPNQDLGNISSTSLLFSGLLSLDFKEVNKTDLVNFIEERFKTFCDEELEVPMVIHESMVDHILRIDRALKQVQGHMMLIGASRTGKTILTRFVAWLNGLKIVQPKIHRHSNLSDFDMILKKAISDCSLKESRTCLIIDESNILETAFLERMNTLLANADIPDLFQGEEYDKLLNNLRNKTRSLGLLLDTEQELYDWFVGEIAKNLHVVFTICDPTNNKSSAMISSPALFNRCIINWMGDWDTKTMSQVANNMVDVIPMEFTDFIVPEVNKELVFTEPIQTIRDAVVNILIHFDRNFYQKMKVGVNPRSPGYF
T3 sequence (P36022 3301-4092 limits assumed): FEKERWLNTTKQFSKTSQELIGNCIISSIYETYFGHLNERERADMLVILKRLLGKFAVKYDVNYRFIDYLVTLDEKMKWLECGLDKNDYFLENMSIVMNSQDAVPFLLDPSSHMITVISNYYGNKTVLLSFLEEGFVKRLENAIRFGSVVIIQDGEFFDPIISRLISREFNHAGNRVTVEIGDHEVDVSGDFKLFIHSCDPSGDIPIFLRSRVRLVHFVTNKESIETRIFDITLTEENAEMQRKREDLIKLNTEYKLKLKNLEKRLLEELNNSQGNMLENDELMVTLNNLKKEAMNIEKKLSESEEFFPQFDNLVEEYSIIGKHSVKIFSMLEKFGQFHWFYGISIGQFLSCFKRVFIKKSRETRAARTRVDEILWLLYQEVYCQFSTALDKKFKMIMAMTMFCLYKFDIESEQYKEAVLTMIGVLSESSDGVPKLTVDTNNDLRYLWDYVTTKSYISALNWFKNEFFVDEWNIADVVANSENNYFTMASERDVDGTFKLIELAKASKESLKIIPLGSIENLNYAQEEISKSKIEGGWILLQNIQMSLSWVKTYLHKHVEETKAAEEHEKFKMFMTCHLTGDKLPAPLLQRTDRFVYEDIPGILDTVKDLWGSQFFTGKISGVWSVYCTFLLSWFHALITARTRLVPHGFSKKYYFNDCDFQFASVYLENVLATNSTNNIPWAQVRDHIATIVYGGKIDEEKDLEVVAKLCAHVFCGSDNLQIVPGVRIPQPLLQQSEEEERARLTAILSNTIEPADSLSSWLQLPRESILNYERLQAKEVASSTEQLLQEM
The assay is described as follows: Microscale thermophoresis. The conditions noted are these: n=2, negative control. Type of assay: binding, S. cerevisiae. (In general: Microscale thermophoresis detects binding through changes in fluorescence in a small temperature gradient.)

For a further assay, the target named is T4, Hs-FIGL1 (Homo sapiens, UniProt Q6PIW4).
T4 sequence (Q6PIW4 288-674): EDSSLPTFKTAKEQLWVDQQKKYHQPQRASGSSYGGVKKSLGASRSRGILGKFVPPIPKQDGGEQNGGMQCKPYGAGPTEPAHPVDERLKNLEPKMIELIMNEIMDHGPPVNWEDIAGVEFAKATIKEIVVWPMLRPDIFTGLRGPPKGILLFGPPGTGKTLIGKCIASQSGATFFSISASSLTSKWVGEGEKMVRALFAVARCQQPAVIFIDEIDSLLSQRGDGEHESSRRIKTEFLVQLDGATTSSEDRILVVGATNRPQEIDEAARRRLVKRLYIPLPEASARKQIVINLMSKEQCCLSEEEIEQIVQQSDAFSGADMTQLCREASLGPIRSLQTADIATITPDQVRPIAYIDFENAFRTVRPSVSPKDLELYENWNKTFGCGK
The assay is described as follows: NADH-coupled steady-state ATPase assay, Hs-FIGL1. The conditions noted are these: read-out: Inhibition of ATPase activity, Hs-FIGL1. Type of assay: biochemical, H. sapiens. The gist of the method:
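Recombinant Hs-FIGL1 (50 nM; E. coli-expressed) in 25 mM Na-MES pH 6.5, 70 mM KOAc, 20 mM (NH4)2SO4, 5 mM Mg(OAc)2, 1 mM TCEP, 0.01% Triton X-100, with NADH/PEP/pyruvate kinase/lactate dehydrogenase coupling system. Protein preincubated 10 min at RT with test compound, then MgATP added. NADH fluorescence (ex 340, em 440 nm) slope converted to ATPase rate with an ADP standard curve.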

The target in assay [8] is T1, GFP-Sc-Dyn. The assay is described as follows: NADH-coupled steady-state ATPase assay, GFP-Sc-Dyn basal ATPase. Type of assay: biochemical, S. cerevisiae.
The next assay deals with Mm-VCP/p97 (Mus musculus, UniProt Q01853). The assay is described as follows: NADH-coupled steady-state ATPase assay, Mm-VCP/p97. Type of assay: biochemical, M. musculus. The conditions noted are these: 20 μM, 1 mM MgATP.
Mm-VCP/p97, sequence (Q01853 whole entry): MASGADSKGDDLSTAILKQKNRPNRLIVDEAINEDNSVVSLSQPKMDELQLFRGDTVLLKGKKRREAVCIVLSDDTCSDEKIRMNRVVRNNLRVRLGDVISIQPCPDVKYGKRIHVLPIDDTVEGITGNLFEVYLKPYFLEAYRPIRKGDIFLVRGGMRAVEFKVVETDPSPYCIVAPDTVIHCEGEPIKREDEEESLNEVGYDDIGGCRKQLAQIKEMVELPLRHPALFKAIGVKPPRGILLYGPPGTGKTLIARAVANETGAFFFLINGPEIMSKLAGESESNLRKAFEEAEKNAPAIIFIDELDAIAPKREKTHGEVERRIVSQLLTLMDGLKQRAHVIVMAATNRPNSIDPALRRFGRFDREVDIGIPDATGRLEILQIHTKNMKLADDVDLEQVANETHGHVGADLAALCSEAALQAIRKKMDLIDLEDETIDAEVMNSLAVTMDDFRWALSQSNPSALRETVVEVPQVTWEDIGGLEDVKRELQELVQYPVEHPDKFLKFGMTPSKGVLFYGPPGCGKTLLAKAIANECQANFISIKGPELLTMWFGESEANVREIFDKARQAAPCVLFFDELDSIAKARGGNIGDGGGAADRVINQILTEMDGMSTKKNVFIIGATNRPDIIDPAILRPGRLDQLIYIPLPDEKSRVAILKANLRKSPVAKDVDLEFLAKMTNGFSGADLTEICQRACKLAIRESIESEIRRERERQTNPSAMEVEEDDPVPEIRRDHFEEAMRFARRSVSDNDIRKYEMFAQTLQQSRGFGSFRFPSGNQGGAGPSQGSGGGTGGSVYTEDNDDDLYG
A further assay deals with Xl-katanin (Xenopus laevis, UniProt Q9PUL2). The assay is described as follows: NADH-coupled steady-state ATPase assay, Xl-katanin. The conditions noted are these: 20 μM, 1 mM MgATP. In kind it is biochemical, X. laevis. The method in brief: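 Recombinant Xl-katanin (50 nM; E. coli, MBP-trap, MonoQ and gel filtration) in 25 mM K-HEPES pH 7.5, 70 mM KCl, 20 mM (NH4)2SO4, 5 mM MgCl2, 2.5 mM DTT, 0.01% Triton X-100 plus NADH-coupled regeneration mix. After 10 min RT preincubation with test compound, MgATP started the reaction. The fluorescence decrease rate (340/440 nm) was converted to ATPase rate using an ADP standard curve.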
Xl-katanin, sequence (Q9PUL2 whole entry): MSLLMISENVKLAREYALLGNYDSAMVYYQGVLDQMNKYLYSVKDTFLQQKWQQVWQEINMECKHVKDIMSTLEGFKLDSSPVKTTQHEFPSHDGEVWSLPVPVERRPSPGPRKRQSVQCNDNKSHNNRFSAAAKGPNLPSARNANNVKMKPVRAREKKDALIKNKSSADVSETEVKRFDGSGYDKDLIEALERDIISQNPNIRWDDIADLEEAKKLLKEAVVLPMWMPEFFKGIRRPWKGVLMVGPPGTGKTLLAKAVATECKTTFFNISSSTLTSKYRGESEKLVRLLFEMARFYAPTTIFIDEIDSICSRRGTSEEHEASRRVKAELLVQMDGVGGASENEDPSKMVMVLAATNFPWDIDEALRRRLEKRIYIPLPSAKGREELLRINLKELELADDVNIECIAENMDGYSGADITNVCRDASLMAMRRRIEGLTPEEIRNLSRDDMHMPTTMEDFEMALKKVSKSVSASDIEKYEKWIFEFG

A further assay addresses Dm-spastin (Drosophila melanogaster, UniProt Q8I0P1, DEL311-372). The assay is described as follows: NADH-coupled steady-state ATPase assay, Dm-spastin. Type of assay: biochemical, D. melanogaster. As to conditions: 20 μM, 1 mM MgATP.
Assay [9] deals with Sc-Dyn-lyso (Saccharomyces cerevisiae, UniProt P36022). The assay is described as follows: NADH-coupled steady-state ATPase assay, Sc-Dyn-lyso. In kind it is biochemical, S. cerevisiae. The gist of the method:
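Ten-dose DMSO serial dilution of test compound (stock top 4 mM) was preincubated 10 min at RT. MgATP (10 mM stock) started the reaction, and NADH fluorescence slopes were converted via an ADP standard curve.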

Assay [10] deals with T2, Hs-dynein 1. The assay is described as follows: Radioactive ATPase assay, microtubule-stimulated ATPase activity of Hs-dynein 1. In kind it is biochemical. The method in brief:
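Radioactive ATPase assay with Hs-dynein 1 (His6, aa 1320–4646; 30 nM) in the presence of microtubules. Reaction time was 45 min, and rates with test compound were normalised to DMSO control.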

For the compound `Nc1ncnc2c1ncn2[C@@H]1O[C@H](COP(=O)(O)OP(=O)(O)NP(=O)(O)O)[C@@H](O)[C@H]1O` [AMPPNP, adenylyl imidodiphosphate, reference compound], the EC50 stood at 180 ± 78 µM in assay [1] and 25 ± 20 µM at GFP-Sc-Dyn [2] (read-out: EC50, AMPPNP binding to GFP-Sc-Dyn (MST), mean ± 95% CI, n=3, 60% MST power).
Take `COc1cccc(Oc2c[nH]c3c(C#N)c(C4(c5ccc(Cl)cc5)CC4)nn3c2=O)c1` [compound 16, 2-[1-(4-chlorophenyl)cyclopropyl]-6-(3-methoxyphenoxy)-7-oxo-4H-pyrazolo[1,5-a]pyrimidine-3-carbonitrile]: at Hs-dynein 1 [3], the “Inhibition of Hs-dynein 1 basal ATPase activity (in words)” value is on record as “less active”.
As to `N#CC(=C(O)c1ccc(Cl)cc1Cl)c1nc2cc(Cl)ccc2c(=O)[nH]1` [compound 1, ciliobrevin D], the “Inhibition of dynein's basal ATPase activity (in words)” value at Hs-dynein 1 [4] was “does not”.
For the compound `N#Cc1c(C2(c3ccc(Cl)cc3)CC2)nn2c1[nH]c(=O)c1cc(I)ccc12` [compound 2, dynapyrazole-A], the concentration for half-maximal inhibition (IC50) on Hs-dynein 1 [5] was ~10 µM.
Consider `COc1c[nH]c2c(C#N)c(C3(c4ccc(Cl)cc4)CC3)nn2c1=O` [compound 6, 2-[1-(4-chlorophenyl)cyclopropyl]-6-methoxy-7-oxo-4H-pyrazolo[1,5-a]pyrimidine-3-carbonitrile], for which the “Binding to GFP-Sc-Dyn (MST, in words)” value at GFP-Sc-Dyn [2] (control compound) is “could not detect binding”. For the same compound, the “Inhibition of Hs-dynein 1 basal ATPase activity (in words)” value on Hs-dynein 1 [3] was “does not inhibit”. The “Effect on landing rate (in words)” value at Sc-DynGST is “not sensitive”. At Sc-DynGST (0-50 μM compound), the “Effect on dynein processivity (run length) (in words)” value is on record as “not sensitive” and the “Effect on dynein velocity (in words)” value is recorded as “not sensitive”. The “Effect on microtubule gliding (in words)” value at GFP-Sc-Dyn [6] was “comparable to DMSO”. Also, at GFP-Sc-Dyn [6] (1% DMSO, 1 mM Mg-ATP, mean ± SD), the “Microtubule gliding velocity, 30 minutes after treatment” value stood at 66 ± 21. Further, the “Binding to Sc-Dyn-lyso (MST, in words)” value at Sc-Dyn-lyso [7] is reported as “did not bind”.
As to `N#Cc1c(C2(c3ccc(Cl)cc3)CC2)nn2c(=O)c(Oc3cccc(Cl)c3)c[nH]c12` [compound 19, 6-(3-chlorophenoxy)-2-[1-(4-chlorophenyl)cyclopropyl]-7-oxo-4H-pyrazolo[1,5-a]pyrimidine-3-carbonitrile], the inhibition at 20 µM at Hs-FIGL1 is ~85%. Further, the half-inhibitory concentration (IC50) is 17 ± 2.3 µM at Hs-dynein 1 [3], 10 ± 1.2 µM at GFP-Sc-Dyn [8], 14 ± 4.9 µM at Sc-Dyn-lyso [9] and ~30 µM at Hs-dynein 1 [10]. The “Inhibition of Hs-dynein 1 basal ATPase activity (in words)” value at Hs-dynein 1 [3] is listed as “most active”. In addition, the “Reduction of ATPase activity, Mm-VCP” value at Mm-VCP/p97 is < 25%. On Xl-katanin, the “Reduction of ATPase activity, Xl-katanin” value is recorded as < 25%. The “Reduction of ATPase activity, Dm-spastin” value on Dm-spastin is listed as < 25%.
In the case of `N#Cc1c(C2(c3ccc(Cl)cc3)CC2)nn2c(=O)c(Oc3ccccc3Cl)c[nH]c12` [compound 13, 6-(2-chlorophenoxy)-2-[1-(4-chlorophenyl)cyclopropyl]-7-oxo-4H-pyrazolo[1,5-a]pyrimidine-3-carbonitrile], at Hs-dynein 1 [3], the “Inhibition of Hs-dynein 1 basal ATPase activity (in words)” value is given as “less active”.
Turning to `N#Cc1c(C2(c3ccc(Cl)cc3)CC2)nn2c(=O)c(Oc3ccc(Cl)cc3)c[nH]c12` [compound 17, 6-(4-chlorophenoxy)-2-(1-(4-chlorophenyl)cyclopropyl)-7-oxo-4,7-dihydropyrazolo[1,5-a]pyrimidine-3-carbonitrile], the “Inhibition of Hs-dynein 1 basal ATPase activity (in words)” value at Hs-dynein 1 [3] is recorded as “less active”.
